Laboratory results as given in ChEMBL document CHEMBL1177716, “Kinesin spindle protein (KSP) inhibitors with 2,3-fused indole scaffolds” (J Med Chem, 2010).
Active and inactive are the calls of the source. No cut-off for these calls is given here.

Assays:
[1] = biological target: T1, Kinesin-like protein KIF11 (Homo sapiens, UniProt P52732); assay: Inhibition of human C-terminally His6-tagged microtubule-activated KSP motor domain ATPase activity after 30 mins by luciferase-derived luminescence assay
T1 sequence (P52732 whole entry): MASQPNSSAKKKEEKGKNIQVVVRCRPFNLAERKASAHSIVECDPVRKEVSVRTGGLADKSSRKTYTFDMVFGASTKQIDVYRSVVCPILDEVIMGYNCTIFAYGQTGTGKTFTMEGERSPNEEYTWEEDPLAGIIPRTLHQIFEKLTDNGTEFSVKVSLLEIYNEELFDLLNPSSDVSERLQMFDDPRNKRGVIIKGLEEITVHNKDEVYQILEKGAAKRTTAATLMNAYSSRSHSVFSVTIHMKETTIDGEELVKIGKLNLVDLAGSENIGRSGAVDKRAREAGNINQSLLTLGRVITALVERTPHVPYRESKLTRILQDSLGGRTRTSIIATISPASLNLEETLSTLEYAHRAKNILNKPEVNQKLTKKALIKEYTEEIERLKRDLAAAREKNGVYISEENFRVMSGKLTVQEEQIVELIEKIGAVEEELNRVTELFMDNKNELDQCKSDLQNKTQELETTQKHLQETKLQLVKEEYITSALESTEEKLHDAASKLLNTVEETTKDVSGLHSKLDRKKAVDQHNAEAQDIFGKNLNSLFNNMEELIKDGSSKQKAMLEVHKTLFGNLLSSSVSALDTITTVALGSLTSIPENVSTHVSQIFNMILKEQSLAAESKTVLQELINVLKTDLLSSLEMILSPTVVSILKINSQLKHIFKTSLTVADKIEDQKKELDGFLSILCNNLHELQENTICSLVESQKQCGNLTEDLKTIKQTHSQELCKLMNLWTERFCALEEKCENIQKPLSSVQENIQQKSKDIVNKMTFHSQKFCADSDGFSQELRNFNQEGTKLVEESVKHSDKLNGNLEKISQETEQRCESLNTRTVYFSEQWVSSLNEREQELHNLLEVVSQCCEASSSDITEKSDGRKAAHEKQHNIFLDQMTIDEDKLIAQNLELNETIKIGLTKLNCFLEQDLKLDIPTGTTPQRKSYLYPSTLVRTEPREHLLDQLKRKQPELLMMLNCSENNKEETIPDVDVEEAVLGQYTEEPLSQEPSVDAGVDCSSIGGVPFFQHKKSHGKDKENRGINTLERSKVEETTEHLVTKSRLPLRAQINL

HeLa [2] = assay: Cytotoxicity against human HeLa cells after 48 hrs […]; assay type: functional, cell-based; settings: for IC50: Homo sapiens, HeLa, 48 h
HeLa [3] = assay: Cytotoxicity against human HeLa cells at 60 uM after 48 hrs […]; assay type: functional
HeLa [4] = assay: Cell cycle arrest in human HeLa cells assessed as accumulation at G2/M phase with incomplete chromosome condensation at 36 uM after 20 hrs by DAPI staining; assay type: functional, cell-based
HeLa [5] = assay: Cell cycle arrest in human HeLa cells assessed as accumulation at M phase at 36 uM after 20 hrs by DAPI staining relative to taxol; assay type: functional; settings: in the assay text read “at 32 uM” for “at 36 uM”
Outline: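 HeLa cells were exposed to compound for 20 h and scored for M-phase arrest. Mitotic index was expressed as a percentage of the induction given by 0.1 μM taxol.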

Sus scrofa [6] = species on record: Sus scrofa; assay: Inhibition of pig brain topoisomerase 1-mediated supercoiled DNA relaxation after 20 mins by agarose gel electrophoresis analysis
Outline: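 Supercoiled DNA was incubated with topo I, with or without test compound. Gel lanes included supercoiled DNA alone, DNA plus enzyme without compound, and DNA plus enzyme with camptothecin as the reference inhibitor.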

Sus scrofa [7] = species on record: Sus scrofa; assay: Inhibition of pig brain topoisomerase 2-mediated supercoiled DNA relaxation after 20 mins by agarose gel electrophoresis analysis
Outline: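 Supercoiled DNA was incubated with topo II, with or without test compound. Gel lanes included supercoiled DNA alone, DNA plus enzyme without compound, and DNA plus enzyme with AMSA as the reference inhibitor.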

SMILES	IC50 [1]	IC50 (HeLa [2])	inhibition at 60 µM (HeLa [3])	other results
CC(C)c1ccc2c(c1)[nH]c1ccccc12	1.5 µM	1.5 µM	–	–
CCCCN1C(=O)[C@@H]2Cc3c([nH]c4ccccc34)[C@@H](c3cccc(O)c3)N2C1=O	7.1 µM	8.6 µM	–	–
CC(C)(C)c1cccc2c1[nH]c1ccccc12	14 µM	41 µM	–	–
COC(=O)c1ccc2c(c1)[nH]c1ccccc12	11 µM	–	< 50%	–
Cc1cccc2c1[nH]c1ccccc12	23 µM	–	< 50%	–
COC(=O)c1ccc2[nH]c3cc(C(C)(C)C)ccc3c2c1	0.39 µM	–	< 50%	–
Oc1ccc2c(c1)[nH]c1ccccc12	–	–	< 50%	–
O=Cc1ccc2c(c1)[nH]c1ccccc12	13 µM	–	< 50%	–
FC(F)c1ccc2c(c1)[nH]c1ccccc12	0.87 µM	46 µM	–	–
CC(C)(C)c1ccc2[nH]c3ccccc3c2c1	0.24 µM	6.5 µM	–	Activity (HeLa [4]): Active; Activity (HeLa [5]): 76%
CC(C)(C)c1ccc2c(c1)[nH]c1ccc(C(=O)O)cc12	11 µM	–	< 50%	–
CCc1ccc2c(c1)[nH]c1ccccc12	2.8 µM	–	< 50%	–
COc1ccc2c(c1)[nH]c1c(C)nccc12	–	–	–	inhibition (Sus scrofa [6]): Active; inhibition (Sus scrofa [7]): Active
c1ccc2c(c1)[nH]c1cc3c(cc12)CCCC3	25 µM	–	< 50%	–
c1ccc2c(c1)ccc1c3ccccc3[nH]c21	4.6 µM	–	< 50%	–

Further lines, with some results ahead:

IC50 [1]	SMILES	IC50 (HeLa [2])	inhibition at 60 µM (HeLa [3])	other results
1.4 µM	CC(C)(C)c1ccc2c(c1)[nH]c1cc(C(F)(F)F)ccc12	–	< 50%	–
0.51 µM	FC(F)(F)Oc1ccc2c(c1)[nH]c1ccccc12	29 µM	–	–
17 µM	O=Cc1ccc2[nH]c3ccccc3c2c1	–	< 50%	–
1.6 µM	c1ccc2c(c1)[nH]c1c3c(ccc12)CCCC3	30 µM	–	–
5.6 µM	Cn1c2ccccc2c2ccc(C(F)(F)F)cc21	–	< 50%	–
3.3 µM	FC(F)(F)c1cccc2c1[nH]c1ccccc12	–	< 50%	–
1.6 µM	CC(=O)c1ccc2[nH]c3cc(C)ccc3c2c1	51 µM	–	–
8.8 µM	Cc1ccc2[nH]c3ccc(C(F)(F)F)cc3c2c1	–	< 50%	–
22 µM	Cc1ccc2c(c1)[nH]c1ccccc12	–	< 50%	–
7.5 µM	Cc1ccc2c(c1)[nH]c1ccc(F)cc12	–	< 50%	–
3.2 µM	CC(C)(C)Oc1ccc2c(c1)[nH]c1ccccc12	–	< 50%	inhibition (INH) (HeLa [2]): <50%
11 µM	Cc1ccc2c(c1)[nH]c1ccc(C(F)(F)F)cc12	35 µM	–	–
